Data taken from ChEMBL document CHEMBL1221298, “InCl3 mediated one-pot multicomponent synthesis, anti-microbial, antioxidant and anticancer evaluation of 3-pyranyl indole derivatives” (Bioorg Med Chem Lett, 2010).
≈ marks a conversion by molar mass, not a printed value. Calls of active or inactive are those of the source. The rule behind the calls is not given here.

Tests used:
Format in all cases: functional
Staphylococcus aureus [1] = experiment: microbe, parasite or virus in culture; details: ATCC 9144, 24 h, read-out: IZ
Bacillus cereus [2] = experiment: Antimicrobial activity against Bacillus cereus ATCC 11778 at 100 ug/ml after 24 hrs by paper disk diffusion method; details: ATCC 11778, 24 h, read-out: IZ
Escherichia coli [3] = experiment: microbe, parasite or virus in culture; details: ATCC 25922, 24 h, read-out: IZ
Klebsiella pneumoniae [4] = experiment: microbe, parasite or virus in culture; details: ATCC 11298, 24 h, read-out: IZ
Staphylococcus aureus [5] = experiment: microbe, parasite or virus in culture; details: ATCC 9144, 24 h
Bacillus cereus [6] = experiment: microbe, parasite or virus in culture; details: ATCC 11778, 24 h
Escherichia coli [7] = experiment: microbe, parasite or virus in culture; details: ATCC 25922, 24 h
Klebsiella pneumoniae [8] = experiment: microbe, parasite or virus in culture; details: ATCC 11298, 24 h
[9] = system: Radical scavenging activity; experiment: Antioxidant activity assessed as DPPH radical scavenging activity at 50 ug/ml
Summary of the method: (§1)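 Each test sample was mixed with 1 ml DPPH in methanol, incubated at 37 °C for 30 min, and read spectrophotometrically at 517 nm with a blank reading. Scavenging % was expressed as the absorbance decrease at 517 nm relative to DPPH solution without test sample.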

[10] = system: Radical scavenging activity; experiment: Antioxidant activity assessed as DPPH radical scavenging activity at 100 ug/ml
Summary of the method: as §1

[11] = system: Radical scavenging activity; experiment: Antioxidant activity assessed as DPPH radical scavenging activity at 200 ug/ml
Summary of the method: as §1

[12] = system: Radical scavenging activity; experiment: Antioxidant activity assessed as DPPH radical scavenging activity at 400 ug/ml
Summary of the method: as §1

[13] = system: Radical scavenging activity; experiment: Antioxidant activity assessed as DPPH radical scavenging activity
Summary of the method: as §1

[14] = Antioxidant activity assessed as ABTS radical scavenging activity at 50 ug/ml
Summary of the method: (§2)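 Test samples at 50, 100, 200 and 400 ug/ml were each mixed with 1 ml of freshly prepared ABTS radical cation solution, adjusted to absorbance 0.7–0.9 at 734 nm. Mixtures reacted 2 h in the dark, then absorbance was read at 734 nm against a blank. Scavenging % was taken as the absorbance decrease relative to ABTS solution without test sample.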

[15] = Antioxidant activity assessed as ABTS radical scavenging activity at 100 ug/ml
Summary of the method: as §2

[16] = Antioxidant activity assessed as ABTS radical scavenging activity at 200 ug/ml
Summary of the method: as §2

[17] = Antioxidant activity assessed as ABTS radical scavenging activity at 400 ug/ml
Summary of the method: as §2

[18] = Antioxidant activity assessed as ABTS radical scavenging activity
Summary of the method: as §2

MCF7 = experiment: Cytotoxicity against human MCF7 cells after 24 hrs by MTT assay; details: MCF7, 24 h
Summary of the method: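 Exponentially growing cells plated at 10⁴ cells/well and allowed to attach, then exposed to test compounds or doxorubicin (dissolved in 0.1% DMSO, diluted in medium; range 1–100) for 24 h; controls received medium with 0.1% DMSO. MTT (1 mg/ml) added for 4 h at 37 °C, formazan dissolved in DMSO, absorbance read at 540 nm; % cytotoxicity calculated from blank-corrected absorbances versus control.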

Compound `N#CC1=C(N)OC(c2c[nH]c3ccccc23)=C(C#N)C1c1ccccc1F` (configuration not stated) has a zone of inhibition at 100 µg/mL (Staphylococcus aureus [1]) of 19 mm, a zone of inhibition at 100 µg/mL (Bacillus cereus [2]) of 14 mm and a zone of inhibition at 100 µg/mL (Escherichia coli [3]) of 15 mm. It also gave a zone of inhibition at 100 µg/mL (Klebsiella pneumoniae [4]) of 15 mm, an MIC (Staphylococcus aureus [5]) of 23.4 µg/mL (≈ 65.7 µM) and an MIC (Bacillus cereus [6]) of 22.6 µg/mL (≈ 63.4 µM). The MIC (Escherichia coli [7]) was 27.4 µg/mL (≈ 76.9 µM), the MIC (Klebsiella pneumoniae [8]) was 30.2 µg/mL (≈ 84.7 µM) and the Activity [9] was “inactive”. The Activity [10] was “inactive”, the Activity [11] was “inactive” and the Activity [12] was “inactive”. The Activity [13] was “inactive”, the Activity [14] was “inactive” and the Activity [15] was “inactive”. For the same compound, the Activity [16] was “inactive”, the Activity [17] was “inactive” and the Activity [18] was “inactive”. For the same compound, the GI50 (MCF7) was 22.8 µM, the LC50 (concentration killing 50% of cells) (MCF7) was > 100 µM and the TGI (MCF7) was 48.2 µM.

Work on `N#CC1=C(N)OC(c2c[nH]c3ccccc23)=C(C#N)C1c1ccc(F)cc1` (configuration not stated) yielded a zone of inhibition at 100 µg/mL (Staphylococcus aureus [1]) of 21 mm, a zone of inhibition at 100 µg/mL (Bacillus cereus [2]) of 16 mm and a zone of inhibition at 100 µg/mL (Escherichia coli [3]) of 18 mm. For the same compound, the zone of inhibition at 100 µg/mL (Klebsiella pneumoniae [4]) was 17 mm, the MIC (Staphylococcus aureus [5]) was 16.8 µg/mL (≈ 47.1 µM) and the MIC (Bacillus cereus [6]) was 20.3 µg/mL (≈ 57 µM). For the same compound, the MIC (Escherichia coli [7]) was 26.2 µg/mL (≈ 73.5 µM), the MIC (Klebsiella pneumoniae [8]) was 20.1 µg/mL (≈ 56.4 µM) and the Activity ([9]; at 50 µg/mL) was 26.9%. For the same compound, the Activity ([10]; at 100 µg/mL) was 28.9%, the Activity ([11]; at 200 µg/mL) was 31.4% and the Activity ([12]; at 400 µg/mL) was 36.5%. For the same compound, the IC50 [13] was 901.11 µg/mL (≈ 2530 µM), the Activity ([14]; at 50 µg/mL) was 8.4% and the Activity ([15]; at 100 µg/mL) was 16.2%. It also gave an Activity ([16]; at 200 µg/mL) of 22.4%, an Activity ([17]; at 400 µg/mL) of 26.7% and an IC50 [18] of 960 µg/mL (≈ 2690 µM). For the same compound, the GI50 (MCF7) was 28 µM, the LC50 (concentration killing 50% of cells) (MCF7) was > 100 µM and the TGI (MCF7) was 52.4 µM.
